The results in this text go back to ChEMBL document CHEMBL3232738, “Arabinose 5-phosphate isomerase as a target for antibacterial design: studies with substrate analogues and inhibitors” (2014).

In brackets after ≈: the same amount, converted by molar mass. Activity calls are given as the source filed them. The rule behind the calls is not given here.

For assay [1], the system named is Pseudomonas aeruginosa. Briefly: Antibacterial activity against Pseudomonas aeruginosa PAO1 ATCC 15692 after 18 to 20 hrs by broth microdilution test. In kind it is functional. In a few lines:
(§1)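 Broth microdilution in Mueller–Hinton broth: compounds in triplicate serial dilutions from 2 mM downward, inoculum about 5 × 10⁵ cfu mL⁻¹, 18–20 h at 37 °C. MIC was taken as the lowest concentration inhibiting growth. The wild-type strain was run without glucose 6-phosphate.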

The subject of assay [2] is Escherichia coli. Briefly: Antibacterial activity against Escherichia coli K-12 BW25113 after 18 to 20 hrs by broth microdilution test. In kind it is functional. In a few lines:
as §1
In general terms: In broth dilution the organism is exposed to a series of concentrations in liquid medium.

Assay [3] concerns Escherichia coli. Briefly: Antibacterial activity against Escherichia coli K-12 BW25113 after 18 to 20 hrs by broth microdilution test in presence of glucose-6-phosphate. It is filed as functional. In a few lines:
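For E. coli BW25113, broth microdilution was run with glucose 6-phosphate added. Conditions: Mueller–Hinton broth, triplicate concentrations from 2 mM downward, about 5 × 10⁵ cfu mL⁻¹ inoculum, 18–20 h at 37 °C. MIC was the lowest concentration inhibiting growth.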

Assay [4] deals with Escherichia coli. Briefly: Antibacterial activity against Escherichia coli AS19 after 18 to 20 hrs by broth microdilution test.
Assay [5] has as its system Pseudomonas aeruginosa. Briefly: Binding affinity to Pseudomonas aeruginosa KdsD expressed Escherichia coli at 5 mM after 2 to 3 days by STD-NMR analysis. In a few lines: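 N-His6 Pa-KdsD was expressed in E. coli M15/pREP4 (0.5 mM IPTG, 4 h), Ni-NTA purified (>95%). Ligand at 5 mM with enzyme in PBS pH 7.0, 25 °C, sampled after 0, 2 and 3 days. STD: 50 ms Gaussian pulses, 3 s saturation, on-resonance 7.9 ppm, off-resonance 40 ppm, 2 ms T1ρ filter; free-ligand reference spectra.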

Consider `CO[C@@H]1O[C@H](COP(=O)(O)O)[C@@H](O)[C@@H]1O`, for which the MIC in the assay on Pseudomonas aeruginosa [1] was greater than 2000 µM; in the assay on Escherichia coli [2], greater than 2000 µM; with Escherichia coli [3] it was greater than 2000 µM; in the assay with Escherichia coli [4], 250 µM (≈ 61 µg/mL).

As to `CO[C@H]1O[C@H](COP(=O)(O)O)[C@@H](O)[C@@H]1O`, the MIC against Pseudomonas aeruginosa [1] is greater than 2000 µM; in the assay on Escherichia coli [2], greater than 2000 µM; with Escherichia coli [3] it was greater than 2000 µM; against Escherichia coli [4] it was 250 µM (≈ 61 µg/mL).

In the case of `CO[C@@H]1O[C@H](C(=O)O)[C@@H](O)[C@@H]1O`, the outcome with Pseudomonas aeruginosa [5] was Active. Moreover, the MIC is greater than 2000 µM against Pseudomonas aeruginosa [1], greater than 2000 µM with Escherichia coli [2], greater than 2000 µM in the assay on Escherichia coli [3] and 250 µM (≈ 44.5 µg/mL) against Escherichia coli [4].

With `CO[C@H]1O[C@H](C(=O)O)[C@@H](O)[C@@H]1O`, the outcome with Pseudomonas aeruginosa [5] was Active. Besides, the minimum inhibitory concentration (MIC) in the assay with Pseudomonas aeruginosa [1] is greater than 2000 µM; against Escherichia coli [2] it was greater than 2000 µM; in the assay on Escherichia coli [3] it was greater than 2000 µM; against Escherichia coli [4], 250 µM (≈ 44.5 µg/mL).

Regarding `O=C(NO)[C@H](O)[C@H](O)COP(=O)(O)O`, the outcome in the assay on Pseudomonas aeruginosa [5] was Active.

On to `CC(=O)O[C@H](COP(=O)(O)O)[C@@H](O)C(=O)NO`, for which, in the assay on Pseudomonas aeruginosa [5], the outcome was Active.

Consider `NC(=O)[C@H](O)[C@H](O)COP(=O)(O)O`, for which the result in the assay on Pseudomonas aeruginosa [5] was Active.

For orientation: MIC means the least concentration at which growth counts as inhibited.
